The source made the active and inactive calls. The calls are words filed in the database; no cut-off is given here. Where a SMILES comes first, the peptide text is derived from it. [ ]: non-standard residue; d: D form. NMeF = CN[C@@H](Cc1ccccc1)C(=O)O; NMeT = CN[C@H](C(=O)O)[C@@H](C)O; NMeV = CN[C@H](C(=O)O)C(C)C
Legend:
[1] = Cytotoxicity against ER negative human HTB26 cells assessed as reduction in cell viability measured after 24 hrs by Alamar blue assay; assay type: functional, cell-based; conditions: HTB26, 24 h
How it was run: (§1)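 Cells in 96-well culture plates, in triplicate. Viability taken 24 h after treatment with Alamar Blue redox dye. Fluorescence read at 560/12 nm excitation and 590 nm emission, at time zero and 4 h after dye addition.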

[2] = test system: MCF7; assay: Cytotoxicity against ER positive human MCF7 cells assessed as reduction in cell viability measured after 24 hrs by Alamar blue assay; assay type: functional, cell-based; conditions: MCF7, 24 h; how it was run: as §1
[3] = test system: Keratinocyte; assay: Cytotoxicity against human epidermal keratinocytes assessed as reduction in cell viability measured after 24 hrs by Alamar blue assay; assay type: cell-based; how it was run: as §1
[4] = test system: Staphylococcus aureus; assay: Antimicrobial activity against methicillin-resistant Staphylococcus aureus ATCC 33591 up to 128 uM measured after 22 hrs by CLSI protocol based microbroth dilution assay; assay type: functional, organism-based; conditions: dose microM <=128, time 22.0 hrs
How it was run: (§2)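 CLSI broth microdilution in 96-well format. Growth inhibition was read as absorbance at 600 nm at time zero and after 22 h incubation at 37 °C.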

[5] = test system: Enterococcus faecium; assay: Antimicrobial activity against vancomycin-resistant Enterococcus faecium EF379 up to 128 uM measured after 22 hrs by CLSI protocol based microbroth dilution assay; assay type: functional, organism-based; conditions: dose microM <=128, time 22.0 hrs; how it was run: as §2
[6] = test system: Staphylococcus warneri; assay: Antimicrobial activity against Staphylococcus warneri ATCC 17917 up to 128 uM measured after 22 hrs by CLSI protocol based microbroth dilution assay; assay type: functional, organism-based; conditions: dose microM <=128, time 22.0 hrs
How it was run: (§3)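 96-well microbroth dilution run to CLSI standards. OD 600 nm read at time zero and at the end, after 22 h incubation at 37 °C, to give growth inhibition.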

[7] = test system: Pseudomonas aeruginosa; assay: Antimicrobial activity against Pseudomonas aeruginosa ATCC 14210 up to 128 uM measured after 22 hrs by CLSI protocol based microbroth dilution assay; assay type: functional, organism-based; conditions: dose microM <=128, time 22.0 hrs; how it was run: as §3
[8] = test system: Candida albicans; assay: Antifungal activity against Candida albicans ATCC 14035 up to 128 uM measured after 22 hrs by CLSI protocol based microbroth dilution assay; assay type: functional, organism-based; conditions: dose microM <=128, time 22.0 hrs; how it was run: as §3

CC[C@@H](C)[C@@H]1NC(=O)CNC(=O)[C@H](Cc2ccccc2)N(C)C(=O)[C@H](C(C)C)NC(=O)[C@H]([C@@H](C)O)N(C)C(=O)[C@H](CC(C)C)NC(=O)CNC(=O)[C@H](C(C)C)N(C)C(=O)[C@H](C(C)C)NC(=O)[C@H](CO)NC1=O
IC50 [1]: > 10 µM
IC50 [2]: > 10 µM
IC50 [3]: > 10 µM
Activity [4]: inactive
Activity [5]: inactive
Activity [6]: inactive
Activity [7]: inactive
Activity [8]: inactive

CC[C@H](C)[C@@H]1NC(=O)CNC(=O)[C@H](Cc2ccccc2)N(C)C(=O)[C@H]([C@@H](C)CC)NC(=O)[C@H]([C@@H](C)O)N(C)C(=O)[C@H](CC(C)C)NC(=O)CNC(=O)[C@H](C(C)C)N(C)C(=O)[C@H]([C@@H](C)CC)NC(=O)[C@H](CO)NC1=O (cyclo(GISI[NMeV]GL[NMeT]I[NMeF]))
IC50 [1]: > 10 µM
IC50 [2]: > 10 µM
IC50 [3]: > 10 µM
Activity [4]: inactive
Activity [5]: inactive
Activity [6]: inactive
Activity [7]: inactive
Activity [8]: inactive

CC[C@H](C)[C@@H]1NC(=O)CNC(=O)[C@H](Cc2ccccc2)N(C)C(=O)[C@H]([C@@H](C)CC)NC(=O)[C@H]([C@@H](C)O)N(C)C(=O)[C@H](CC(C)C)NC(=O)CNC(=O)[C@H](C(C)C)N(C)C(=O)[C@H](C(C)C)NC(=O)[C@H](CO)NC1=O (cyclo(GISV[NMeV]GL[NMeT]I[NMeF]))
IC50 [1]: > 10 µM
IC50 [2]: > 10 µM
IC50 [3]: > 10 µM
Activity [4]: inactive
Activity [5]: inactive
Activity [6]: inactive
Activity [7]: inactive
Activity [8]: inactive

CC(C)C[C@@H]1NC(=O)CNC(=O)[C@H](C(C)C)N(C)C(=O)[C@H](C(C)C)NC(=O)[C@H](CO)NC(=O)[C@H](C(C)C)NC(=O)CNC(=O)[C@H](Cc2ccccc2)N(C)C(=O)[C@H](C(C)C)NC(=O)[C@H]([C@@H](C)O)N(C)C1=O (cyclo(GL[NMeT]V[NMeF]GVSV[NMeV]))
IC50 [1]: > 10 µM
IC50 [2]: > 10 µM
IC50 [3]: > 10 µM
Activity [4]: inactive
Activity [5]: inactive
Activity [6]: inactive
Activity [7]: inactive
Activity [8]: inactive
